Measured values published in ChEMBL document CHEMBL1138494, “Human glucagon receptor antagonists with thiazole cores. A novel series with superior pharmacokinetic properties” (J Med Chem, 2009).
Activity calls are given as the source filed them. The calls are words filed in the database; no cut-off is given here.

Key:
[1] = Clearance in fasted Beagle dog at 0.25 mg/kg, iv and 0.5 mg/kg, po; type: ADME, organism-based, Canis lupus familiaris; conditions: in vivo
How it was run: (§1)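 Dogs were dosed at 0.25 mg/kg iv and 0.5 mg/kg po, and plasma concentration was followed over time. Half-life came from the iv arm; clearance, Cmax and Tmax were also derived.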

[2] = Cmax in fasted Beagle dog at 0.25 mg/kg, iv and 0.5 mg/kg, po; type: ADME, organism-based, Canis lupus familiaris; conditions: in vivo; how it was run: as §1
Homo sapiens [3] = species on record: Homo sapiens; test: Selectivity for human recombinant glucagon receptor over human GLP1R
Glucagon receptor [4] = biological target: Glucagon receptor (Mus musculus, UniProt Q61606); test: Binding affinity to glucagon receptor in mouse liver membrane by membrane filter assay; type: cell membranes
[5] = Tmax in fasted Sprague-Dawley rat at 1.59 mg/kg, iv and 3.20 mg/kg, po by HTLC-MS/MS analysis; type: ADME, organism-based; conditions: in vivo, 3.2 mg/kg
How it was run: (§2)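 Plasma concentration–time profiles were recorded after separate intravenous and peroral dosing at the per-compound doses listed. T_max is reported in min alongside C_max (ng/mL), intravenous half-life and clearance ((mL/min)/kg).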

[6] = Binding affinity to glucagon receptor in monkey liver membrane by membrane filter assay; type: cell membranes, Macaca mulatta
Glucagon receptor [7] = biological target: T1, Glucagon receptor (Homo sapiens, UniProt P47871); test: Displacement of [125I]porcine glucagon from human recombinant glucagon receptor expressed in BHK cells by scintillation proximity assay; type: cell-based
Hepatocyte [8] = test: Inhibition of glucagon-stimulated glucose production in human primary hepatocytes preincubated for 10 mins before glucagon addition by NADH-linked hexokinase assay; type: functional, cell-based
How it was run: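 Cultured primary human hepatocytes were preincubated with compound for 10 min, then glycogenolysis was induced with 5 nM glucagon for 60 min. Glucose in the medium was measured against basal glycogenolysis. Albumin was present in the assay medium. IC50 was calculated from four experiments, mean ± SEM.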

[9] = Oral bioavailability in fasted Beagle dog at 0.5 mg/kg; type: ADME, organism-based, Canis lupus familiaris; conditions: in vivo
How it was run: (§3)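 Separate intravenous and peroral dosing arms per compound, with plasma concentration followed against time. Oral bioavailability (F_po) is reported per compound together with the intravenous half-life and clearance. The dose used for each arm is listed per compound.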

[10] = Cmax in fasted Sprague-Dawley rat at 1.59 mg/kg, iv and 3.20 mg/kg, po by HTLC-MS/MS analysis; type: ADME, organism-based; conditions: in vivo, 3.2 mg/kg
How it was run: (§4)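 Rats were dosed intravenously and perorally in separate arms, and plasma concentration-time profiles were obtained. Half-life was taken from the iv arm. Clearance, oral bioavailability, Cmax and Tmax were derived from the profiles.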

[11] = Clearance in fasted Sprague-Dawley rat at 1.59 mg/kg, iv and 3.20 mg/kg, po by HTLC-MS/MS analysis; type: ADME, organism-based; conditions: in vivo; how it was run: as §4
[12] = Binding affinity to glucagon receptor in rabbit liver membrane by membrane filter assay; type: cell membranes, Oryctolagus cuniculus
[13] = biological target: T2, Gastric inhibitory polypeptide receptor (Homo sapiens, UniProt P48546); test: Binding affinity to human recombinant GIPR expressed in BHK cells by membrane filter assay; type: cell-based
T2 sequence (P48546 whole entry): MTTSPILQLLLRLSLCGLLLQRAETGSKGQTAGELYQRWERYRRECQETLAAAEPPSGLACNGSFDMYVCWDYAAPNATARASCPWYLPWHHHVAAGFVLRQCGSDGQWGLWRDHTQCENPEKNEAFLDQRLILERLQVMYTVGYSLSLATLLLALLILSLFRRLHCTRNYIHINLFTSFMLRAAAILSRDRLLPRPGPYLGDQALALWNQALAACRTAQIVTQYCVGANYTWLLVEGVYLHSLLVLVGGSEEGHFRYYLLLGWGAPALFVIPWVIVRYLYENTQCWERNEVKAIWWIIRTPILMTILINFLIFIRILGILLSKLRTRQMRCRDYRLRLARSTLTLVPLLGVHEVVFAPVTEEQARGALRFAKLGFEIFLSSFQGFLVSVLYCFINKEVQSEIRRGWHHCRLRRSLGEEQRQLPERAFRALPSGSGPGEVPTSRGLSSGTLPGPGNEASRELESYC

[14] = Tmax in fasted Beagle dog at 0.25 mg/kg, iv and 0.5 mg/kg, po; type: ADME, organism-based, Canis lupus familiaris; conditions: in vivo; how it was run: as §2
[15] = Half life in fasted Beagle dog at 0.25 mg/kg, iv; type: ADME, organism-based, Canis lupus familiaris; design: dose 0.25 mg/kg, route intravenous; conditions: in vivo; how it was run: as §1
Hepatocyte [16] = test: Inhibition of glucagon-stimulated glucose production in rat primary hepatocytes; type: functional, cell-based
[17] = Binding affinity to glucagon receptor in dog liver membrane by membrane filter assay; type: cell membranes, Canis lupus familiaris
Glucagon receptor [18] = biological target: Glucagon receptor (Rattus norvegicus, UniProt P30082); test: Binding affinity to glucagon receptor in rat liver membrane by membrane filter assay; type: cell membranes
[19] = biological target: T2, Gastric inhibitory polypeptide receptor; test: Displacement of [125I]porcine GIP from human recombinant GIPR receptor expressed in BHK cells by scintillation proximity assay; type: cell-based
Homo sapiens [20] = species on record: Homo sapiens; test: Selectivity ratio of IC50 for human recombinant glucagon receptor to IC50 for human recombinant GIPR
How it was run: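 Competition binding of compounds to recombinant human glucagon and GIP receptors on BHK cell membranes, run in parallel as a scintillation proximity assay and, for selected compounds, as a membrane filtration assay.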

Glucagon receptor [21] = biological target: T1, Glucagon receptor; test: Binding affinity to human recombinant glucagon receptor expressed in BHK cells by membrane filter assay; type: cell-based
[22] = Half life in fasted Sprague-Dawley rat plasma at 1.59 mg/kg, iv by HTLC-MS/MS analysis; type: ADME, organism-based; design: dose 1.59 mg/kg, route intravenous; how it was run: as §4
[23] = Oral bioavailability in fasted Sprague-Dawley rat at 3.20 mg/kg by HTLC-MS/MS analysis; type: ADME, organism-based; conditions: in vivo, 3.2 mg/kg; how it was run: as §3
[24] = Binding affinity to glucagon receptor in pig liver membrane by membrane filter assay; type: cell membranes, Sus scrofa
[25] = Tmax in fasted Sprague-Dawley rat at 1.1 mg/kg, iv and 2.1 mg/kg, po by HTLC-MS/MS analysis; type: ADME, organism-based; conditions: in vivo; how it was run: as §2
[26] = Clearance in fasted Sprague-Dawley rat at 1.1 mg/kg, iv and 2.1 mg/kg, po by HTLC-MS/MS analysis; type: ADME, organism-based; conditions: in vivo; how it was run: as §4
[27] = Cmax in fasted Sprague-Dawley rat at 1.1 mg/kg, iv and 2.1 mg/kg, po by HTLC-MS/MS analysis; type: ADME, organism-based; conditions: in vivo; how it was run: as §4
[28] = Half life in fasted Sprague-Dawley rat plasma at 1.1 mg/kg, iv by HTLC-MS/MS analysis; type: ADME, organism-based; design: dose 1.1 mg/kg, route intravenous; how it was run: as §4
[29] = Oral bioavailability in fasted Sprague-Dawley rat at 2.1 mg/kg by HTLC-MS/MS analysis; type: ADME, organism-based; conditions: in vivo; how it was run: as §3
[30] = Clearance in fasted Sprague-Dawley rat at 1.62 mg/kg, iv and 3.25 mg/kg, po by HTLC-MS/MS analysis; type: ADME, organism-based; conditions: in vivo; how it was run: as §4
[31] = Oral bioavailability in fasted Sprague-Dawley rat at 3.25 mg/kg by HTLC-MS/MS analysis; type: ADME, organism-based; conditions: in vivo; how it was run: as §3
[32] = Cmax in fasted Sprague-Dawley rat at 1.62 mg/kg, iv and 3.25 mg/kg, po by HTLC-MS/MS analysis; type: ADME, organism-based; conditions: in vivo; how it was run: as §4
[33] = Tmax in fasted Sprague-Dawley rat at 1.62 mg/kg, iv and 3.25 mg/kg, po by HTLC-MS/MS analysis; type: ADME, organism-based; conditions: in vivo; how it was run: as §2
[34] = Half life in fasted Sprague-Dawley rat plasma at 1.62 mg/kg, iv by HTLC-MS/MS analysis; type: ADME, organism-based; design: dose 1.62 mg/kg, route intravenous; how it was run: as §4

T1 sequence (P47871 whole entry): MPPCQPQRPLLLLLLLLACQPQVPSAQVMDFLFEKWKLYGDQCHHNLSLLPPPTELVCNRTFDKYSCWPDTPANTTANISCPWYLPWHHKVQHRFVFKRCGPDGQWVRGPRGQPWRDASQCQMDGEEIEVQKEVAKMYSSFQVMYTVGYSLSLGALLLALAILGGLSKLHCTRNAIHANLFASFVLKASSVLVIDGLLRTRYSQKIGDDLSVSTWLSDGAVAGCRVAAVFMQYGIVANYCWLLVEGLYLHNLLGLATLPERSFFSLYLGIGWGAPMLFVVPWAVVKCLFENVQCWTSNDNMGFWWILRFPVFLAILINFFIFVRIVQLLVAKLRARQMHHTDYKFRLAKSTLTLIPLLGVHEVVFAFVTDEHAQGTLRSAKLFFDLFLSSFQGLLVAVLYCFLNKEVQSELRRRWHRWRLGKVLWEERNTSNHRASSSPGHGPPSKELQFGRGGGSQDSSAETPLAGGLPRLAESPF
Chain of Glucagon receptor (Rattus norvegicus, UniProt P30082) (P30082 whole entry): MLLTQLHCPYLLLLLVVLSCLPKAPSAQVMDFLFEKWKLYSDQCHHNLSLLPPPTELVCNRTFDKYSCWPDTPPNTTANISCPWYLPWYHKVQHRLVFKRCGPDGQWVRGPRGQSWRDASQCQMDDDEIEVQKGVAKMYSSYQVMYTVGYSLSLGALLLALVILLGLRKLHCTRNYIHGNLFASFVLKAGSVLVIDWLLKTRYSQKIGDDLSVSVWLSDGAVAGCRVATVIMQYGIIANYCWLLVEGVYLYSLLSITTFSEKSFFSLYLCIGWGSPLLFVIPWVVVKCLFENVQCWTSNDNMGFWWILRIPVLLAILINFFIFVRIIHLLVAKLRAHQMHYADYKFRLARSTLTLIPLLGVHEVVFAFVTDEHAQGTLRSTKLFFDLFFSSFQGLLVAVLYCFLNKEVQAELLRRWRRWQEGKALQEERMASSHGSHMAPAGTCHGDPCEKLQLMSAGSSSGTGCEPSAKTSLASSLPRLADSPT
Chain of Glucagon receptor (Mus musculus, UniProt Q61606) (Q61606 whole entry): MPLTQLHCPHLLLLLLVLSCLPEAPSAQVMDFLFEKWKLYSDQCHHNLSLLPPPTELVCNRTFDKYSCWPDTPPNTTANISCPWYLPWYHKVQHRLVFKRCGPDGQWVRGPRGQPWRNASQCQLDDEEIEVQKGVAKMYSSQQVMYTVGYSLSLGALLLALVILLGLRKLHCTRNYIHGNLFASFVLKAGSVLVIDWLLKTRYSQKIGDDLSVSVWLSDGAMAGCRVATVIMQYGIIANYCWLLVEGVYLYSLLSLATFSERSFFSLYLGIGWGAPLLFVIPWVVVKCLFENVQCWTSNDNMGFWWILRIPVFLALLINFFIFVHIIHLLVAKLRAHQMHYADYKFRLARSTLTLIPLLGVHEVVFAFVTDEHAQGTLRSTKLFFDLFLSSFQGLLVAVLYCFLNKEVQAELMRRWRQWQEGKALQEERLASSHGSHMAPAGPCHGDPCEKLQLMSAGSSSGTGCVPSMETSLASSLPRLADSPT

| fold change (FC) (Homo sapiens [3]) | IC50 (Glucagon receptor [4]) [µM] | IC50 [6] [µM] | IC50 (Glucagon receptor [7]) [µM] | IC50 [13] [µM] | IC50 (Glucagon receptor [18]) [µM] | IC50 [19] [µM] | fold change (FC) (Homo sapiens [20]) | IC50 (Glucagon receptor [21]) [µM] | SMILES | IC50 (Hepatocyte [8]) [µM] | inhibition (Hepatocyte [16]) | other results |
| --- | --- | --- | --- | --- | --- | --- | --- | --- | --- | --- | --- | --- |
| > 50 | 0.418 | 0.06 | 0.082 | 0.46 | 1.7 | 0.869 | 5 | 0.053 | O=C(O)CCNC(=O)c1ccc(CN(c2ccc(Cl)cc2)c2nc(-c3ccc(OC(F)(F)F)cc3)cs2)cc1 | 2.8 | inactive | clearance [1]: 4.64 mL/min/kg; Cmax [2]: 554 ng/mL; Tmax [5]: 1 h; bioavailability [9]: 71%; Cmax [10]: 521 ng/mL; clearance [11]: 6 mL/min/kg; IC50 [12]: 1.2 µM; Tmax [14]: 1.5 h; half-life [15]: 1.1 h; IC50 [17]: 0.078 µM; half-life [22]: 1.52 h; bioavailability [23]: 16%; IC50 [24]: 5.7 µM |
| > 50 | 0.218 | 0.062 | 0.05 | 0.29 | 1.8 | 0.488 | 5 | 0.059 | O=C(O)CCNC(=O)c1ccc(CN(c2ccc3c(c2)Cc2ccccc2-3)c2nc(-c3ccc(OC(F)(F)F)cc3)cs2)cc1 | 0.7 | inactive | Tmax [25]: 5 h; clearance [26]: 5 mL/min/kg; Cmax [27]: 471 ng/mL; half-life [28]: 2.47 h; bioavailability [29]: 12% |
| > 50 |  | 0.003 | 0.077 | 0.39 |  | 0.564 | 5 | 0.048 | O=C(O)CCNC(=O)c1ccc(CN(c2ccc3c(c2)CCCC3)c2nc(-c3ccc(C(F)(F)F)cc3)cs2)cc1 |  |  | clearance [30]: 7 mL/min/kg; bioavailability [31]: 27%; Cmax [32]: 615 ng/mL; Tmax [33]: 1.5 h; half-life [34]: 1.23 h |
